This note sets out measurements from ChEMBL document CHEMBL3526089, “Selective mechanism-based inactivation of CYP3A4 by CYP3cide (PF-04981517) and its utility as an in vitro tool for delineating the relative roles of CYP3A4 versus CYP3A5 in the metabolism of drugs” (Drug Metab Dispos, 2012).

Holding throughout (type): ADME
One data set has as its target CYP1A2 (Homo sapiens, UniProt P05177). The data set can be described thus: Time dependent inhibition of human CYP1A2 phenacetin O-deethylase activity assessed as decrease in enzyme activity at 100 uM preincubated for 30 mins by IC25-shift assay. Conditions: probe phenacetin (O-deethylation); call rule not given here. The essentials: (§1)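 IC25-shift assay. Pooled HLMs or recombinant CYP3A4/3A5/3A7 were preincubated 30 min at 37°C with CYP3cide, with or without NADPH (1.3 mM) (N=2). Mixture diluted 10-fold into probe substrate (~KM) at 37°C. Metabolites analysed by LC/MS/MS. Readout: % decrease in activity vs control.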

Data set [1] is described as follows: Inhibition of CYP3A5*3/*3 in 5 mg/ml of human liver microsomes assessed as midazolam 1'-hydroxylase activity at <2.5 uM after 10 mins.
The target in a further data set is CYP2C8 (Homo sapiens, UniProt P10632). The data set can be described thus: Time dependent inhibition of human CYP2C8 paclitaxel 6alpha-hydroxylase activity assessed as decrease in enzyme activity at 100 uM preincubated for 30 mins by IC25-shift assay. The settings on record: probe paclitaxel (6alpha-hydroxylation). The essentials:
as §1

The target in another data set is CYP3A (Homo sapiens, UniProt P08684+P20815+P24462+Q9HB55). Put plainly: Reversible inhibition of human CYP3A midazolam 1'-hydroxylase activity. Conditions: probe midazolam (1'-hydroxylation). The essentials:
(§2)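 Reversible IC50 with pooled HLM or recombinant CYP3A7 (with POR and b5), protein 0.010–0.10 mg/ml depending on isoform. Probe substrate at its experimentally derived KM. Metabolite formation measured by LC/MS/MS. IC50 determinations run in duplicate.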

A further data set addresses Cytochrome P450 3A5 (Homo sapiens, UniProt P20815). Put plainly: Inhibition of midazolam 1'-hydroxylase activity of human recombinant CYP3A5 harboring human P450 oxidoreductase and b5 assessed as decrease in enzyme activity preincubated for 30 mins by LC-MS/MS analysis. The essentials: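 rCYP3A5 with POR and b5 (0.010 mg/ml for midazolam, 0.020 mg/ml for testosterone) preincubated 30 min at 37°C with 2 µM inhibitor, ±NADPH (1.3 mM), N=2. Mixture then diluted 10-fold into probe substrate at ~KM at 37°C. Activity expressed as percent of control remaining, reported as decrease in activity.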

For a further data set, the target named is Cytochrome P450 1A2 (Homo sapiens, UniProt P05177). Put plainly: Reversible inhibition of human CYP1A2 phenacetin O-deethylase activity. The essentials:
as §2

The target in another data set is Cytochrome P450 2C9 (Homo sapiens, UniProt P11712). The data set can be described thus: Reversible inhibition of human CYP2C9 diclofenac 4'-hydroxylase activity. The essentials: as §2

A value given as a limit tells only on which side of the number the result lay.

Sequence of Cytochrome P450 3A5 (P20815 whole entry): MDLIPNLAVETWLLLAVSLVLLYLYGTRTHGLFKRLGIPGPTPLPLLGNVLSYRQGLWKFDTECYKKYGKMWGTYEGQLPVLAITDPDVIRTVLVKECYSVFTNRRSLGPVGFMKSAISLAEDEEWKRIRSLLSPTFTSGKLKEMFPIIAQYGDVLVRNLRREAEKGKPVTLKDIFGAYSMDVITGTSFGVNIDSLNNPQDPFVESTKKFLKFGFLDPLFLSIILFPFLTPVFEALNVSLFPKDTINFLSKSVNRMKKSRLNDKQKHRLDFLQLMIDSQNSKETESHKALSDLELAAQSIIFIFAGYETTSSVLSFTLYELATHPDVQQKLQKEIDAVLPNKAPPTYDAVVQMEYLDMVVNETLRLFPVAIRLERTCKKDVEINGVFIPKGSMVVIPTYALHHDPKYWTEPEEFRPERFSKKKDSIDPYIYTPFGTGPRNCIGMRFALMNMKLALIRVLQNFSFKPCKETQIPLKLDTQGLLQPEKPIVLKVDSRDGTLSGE
Sequence of CYP2C8 (P10632 whole entry): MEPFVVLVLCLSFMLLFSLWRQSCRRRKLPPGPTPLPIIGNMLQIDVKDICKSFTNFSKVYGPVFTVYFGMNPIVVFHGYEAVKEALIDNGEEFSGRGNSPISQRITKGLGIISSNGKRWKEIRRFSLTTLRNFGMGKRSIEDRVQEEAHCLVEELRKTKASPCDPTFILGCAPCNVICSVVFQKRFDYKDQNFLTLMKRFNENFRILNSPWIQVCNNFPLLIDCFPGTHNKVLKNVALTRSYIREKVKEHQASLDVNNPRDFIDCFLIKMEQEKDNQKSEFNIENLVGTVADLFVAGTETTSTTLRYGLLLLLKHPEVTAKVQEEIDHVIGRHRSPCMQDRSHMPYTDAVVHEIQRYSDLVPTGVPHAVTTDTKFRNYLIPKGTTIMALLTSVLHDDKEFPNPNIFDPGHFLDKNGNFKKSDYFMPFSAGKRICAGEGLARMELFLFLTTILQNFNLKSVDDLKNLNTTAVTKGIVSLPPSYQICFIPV
Sequence of Cytochrome P450 2C9 (P11712 whole entry): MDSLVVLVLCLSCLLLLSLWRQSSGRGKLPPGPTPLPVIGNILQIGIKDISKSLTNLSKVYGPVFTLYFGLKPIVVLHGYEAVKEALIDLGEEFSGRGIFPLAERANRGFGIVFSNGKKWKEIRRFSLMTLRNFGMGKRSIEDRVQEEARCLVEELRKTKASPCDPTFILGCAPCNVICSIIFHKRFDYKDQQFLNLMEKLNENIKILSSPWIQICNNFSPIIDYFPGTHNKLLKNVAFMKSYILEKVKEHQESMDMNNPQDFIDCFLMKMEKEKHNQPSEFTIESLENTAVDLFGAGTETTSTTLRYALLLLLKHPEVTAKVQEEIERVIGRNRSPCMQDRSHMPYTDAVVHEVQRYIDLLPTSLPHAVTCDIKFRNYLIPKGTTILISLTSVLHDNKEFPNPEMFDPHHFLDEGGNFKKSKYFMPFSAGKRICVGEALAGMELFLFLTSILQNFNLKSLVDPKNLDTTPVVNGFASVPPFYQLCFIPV
Sequence of CYP1A2 (P05177 whole entry): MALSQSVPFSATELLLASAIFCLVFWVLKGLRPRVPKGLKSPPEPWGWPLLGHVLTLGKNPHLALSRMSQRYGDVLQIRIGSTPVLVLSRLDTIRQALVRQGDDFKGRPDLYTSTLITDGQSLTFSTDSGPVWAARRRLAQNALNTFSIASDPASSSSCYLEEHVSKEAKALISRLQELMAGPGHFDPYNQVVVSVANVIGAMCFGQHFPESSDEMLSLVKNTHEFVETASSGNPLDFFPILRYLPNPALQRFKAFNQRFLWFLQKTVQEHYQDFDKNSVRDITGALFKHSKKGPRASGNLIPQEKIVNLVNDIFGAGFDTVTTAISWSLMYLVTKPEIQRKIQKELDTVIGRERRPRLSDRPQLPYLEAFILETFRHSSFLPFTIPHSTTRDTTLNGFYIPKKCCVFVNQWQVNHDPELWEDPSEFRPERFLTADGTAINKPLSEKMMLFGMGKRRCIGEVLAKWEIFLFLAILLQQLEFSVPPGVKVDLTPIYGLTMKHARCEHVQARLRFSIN
Sequence of Cytochrome P450 1A2 (P05177 whole entry): as above

As a reminder, the inhibition is the percentage by which the read-out fell short of the control. One may read the IC50 as the concentration that gives 50% inhibition. The Ki is the dissociation constant of the complex between target and ligand, obtained from inhibition or displacement. In the case of `Cc1ccc(-c2c(-c3nn(C)c4ncnc(N5CC[C@H](N6CCCCC6)C5)c34)cnn2C)cc1`, the inhibition at 30 min, 100 µM stood at 17% at CYP1A2 and 13% at CYP2C8. In addition, the “inhibition (INH)” value in data set [1] is recorded as “Not Active”. Besides, the results for the IC50 on CYP3A, on Cytochrome P450 1A2 and against Cytochrome P450 2C9 were 0.33 µM, 43 µM and > 100 µM, respectively. In addition, the inhibitory constant (Ki) on Cytochrome P450 3A5 was 2 µM.
